Data from ChEMBL document CHEMBL1143811, “Bis-acridines as lead antiparasitic agents: structure-activity analysis of a discrete compound library in vitro” (Antimicrob Agents Chemother, 2007).
Converted amounts (≈) assume the structure as drawn. The source made the active and inactive calls. The rule behind the calls is not given here.

Key:
[1] = test system: Trichomonas vaginalis; experiment: Antimicrobial activity against Trichomonas vaginalis G3 assessed as parasite death at 1 uM after 24 hrs; format: functional
[2] = test system: Entamoeba histolytica; experiment: Antimicrobial activity against Entamoeba histolytica HM1 IMSS trophozoites after 48 hrs; format: functional, organism-based; conditions: 60 h, in the assay text read “60 hrs” for “48 hrs”
How it was run: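 Trophozoites were grown axenically in TYI-S-33 with 10% bovine adult serum and seeded at ~10^4 cells/well. Compound (range up to 10 µM) was added to 48-h log-phase cultures, then incubated 60 h at 37°C under anaerobic conditions. Viability was read by CellTiter-Glo luminescence. EC50 came from quadruplicate wells in two independent experiments.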

[3] = test system: Plasmodium falciparum; experiment: Antimicrobial activity against chloroquine-sensitive Plasmodium falciparum 3D7 after 72 hrs; format: functional, organism-based; conditions: 3D7, 72 h
[4] = test system: Plasmodium falciparum; experiment: Antimicrobial activity against chloroquine-resistant Plasmodium falciparum W2 after 72 hrs; format: functional, organism-based; conditions: W2, 72 h
[5] = test system: Trypanosoma brucei brucei; experiment: Antimicrobial activity against Trypanosoma brucei brucei clone 427-221a after 48 hrs; format: functional, organism-based
How it was run: (§1)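 Bloodstream-form T. b. brucei in Baltz medium (~10^4/ml) and HL-60 cells in RPMI 1640 (~10^5/ml), both with 16.7% FBS, were exposed 48 h at 37°C in 5% CO2 to compound up to 10 µM in 1% final DMSO. Live cells were hemocytometer-counted, by motility (trypanosomes) or trypan blue exclusion (HL-60). EC50 was taken by regression versus DMSO cultures from three experiments. MIC was the lowest fully lethal concentration, judged microscopically.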

[6] = (§2) Cytotoxicity against human HL60 cells; format: cell-based, HL-60; conditions: human, HL-60 cells; read-out: MIC; how it was run: as §1
[7] = test system: HL-60; experiment: as §2; format: cell-based; conditions: Homo sapiens, HL-60; how it was run: as §1
[8] = Selectivity index, ratio of EC50 for HL60 cells to EC50 for Trypanosoma brucei brucei clone 427-221a; format: functional, HL-60; how it was run: as §1
[9] = Selectivity index, ratio of MIC for HL60 cells to MIC for Trypanosoma brucei brucei clone 427-221a; format: functional, HL-60; how it was run: as §1
[10] = test system: Leishmania donovani; experiment: Antileishmanial activity against Leishmania donovani MHOM/SD/00/1S-2D promastigotes assessed as parasite death at 10 uM after 72 hrs; format: functional
How it was run: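 Promastigotes seeded at 1.5 x 10^5 cells/ml in medium 199 with 10% heat-inactivated FBS. Compound added at a final 10 µM, in triplicate, in sealed flasks at 27°C for up to 7 days. Aliquots taken daily and viability read by CellTiter-Glo luminescence. Result given as percent reduction in viability relative to DMSO-treated cultures. Controls were K11777 or amphotericin B at 10 µM.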

[11] = test system: Leishmania major; experiment: Antileishmanial activity against Leishmania major MHOM/IL/81/FE/BNI amastigotes after 48 hrs; format: functional, organism-based
How it was run: (§3)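 Peritoneal macrophages from BALB/c mice (6-8 wk) adhered 2 h at 37°C, infected 24 h with stationary-phase L. major promastigotes at 10:1 parasite:macrophage, washed, then exposed 48 h to compound at 0.0001 to 10 µM. Intracellular amastigotes stained with acridine orange/ethidium bromide and counted by fluorescence microscopy; percent amastigotes cleared versus DMSO-treated cultures; three repeats.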

[12] = test system: Trichomonas vaginalis; experiment: Antimicrobial activity against Trichomonas vaginalis G3 assessed as parasite death at 10 uM after 24 hrs; format: functional
How it was run: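 G3 strain grown in Diamond's medium at 37°C. Assay culture set up as 0.5 ml dense culture diluted into 5.0 ml complete medium. Compound at a final 10 µM for 24 h at 37°C. Motile cells counted by hemocytometer. Result is percent dead parasites relative to DMSO-treated cultures, from five separate experiments. Controls were untreated, DMSO and metronidazole.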

[13] = Cytotoxicity against BALB/c mouse peritoneal macrophages at 10 uM after 48 hrs hrs; format: cell-based; conditions: macrophage
[14] = test system: Schistosoma mansoni; experiment: Antimicrobial activity against Schistosoma mansoni assessed as worm vitality at 6 uM after 4 hrs; format: functional, organism-based
How it was run: (§4)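 20-day-old worms were obtained by perfusion of BALB/c mice infected with 200 cercariae. About 20 worms/well were kept in Basch 169 with 10% bovine calf serum, preincubated 24 h at 37°C in 5% CO2, then exposed to 1, 3 or 6 µM. Vitality (feeding, flexing, gut peristalsis; death = nonmotile, shrunken, dark) was scored at 4 and 18 h in two experiments.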

[15] = Cytotoxicity against BALB/c mouse peritoneal macrophages at 1 uM after 48 hrs hrs; format: cell-based; conditions: macrophage
[16] = test system: Leishmania major; experiment: Antileishmanial activity against Leishmania major MHOM/IL/81/FE/BNI amastigotes after 48 hrs at 1 uM; format: functional, organism-based; how it was run: as §3
[17] = test system: Plasmodium falciparum; experiment: Antimalarial activity against chloroquine-resistant Plasmodium falciparum FcB1R after 72 hrs; format: functional, organism-based
[18] = test system: Trypanosoma brucei brucei; experiment: Antimicrobial activity against Trypanosoma brucei brucei clone 427-221a at 1.56 uM; format: functional
[19] = test system: MRC5; experiment: Toxicity against human MRC5 cells at 3.13 uM; format: cell-based; conditions: mrc5, 3.13 µM
[20] = test system: Schistosoma mansoni; experiment: Antimicrobial activity against Schistosoma mansoni assessed as worm vitality at 3 uM after 4 hrs; format: functional, organism-based; how it was run: as §4
[21] = test system: J774; experiment: Cytotoxicity against mouse J774 cells; format: cell-based

SMILES | EC50 [2] | EC50 [3] | EC50 [4] | EC50 [5] | MIC [5] | MCC [6] | EC50 [7] | Ratio EC50 [8] | Ratio [9] | Activity [10] | EC50 [11] | Activity [12] | Activity [13] | Activity [14] | Activity [15] | Activity [16] | Activity [20] | also measured
Cc1ncc([N+](=O)[O-])n1CCO [METRONIDAZOLE] | 2000 nM |  |  |  |  |  |  |  |  |  |  |  |  |  |  |  |  | Activity [1]: 100%
COc1ccc2nc3cc(Cl)ccc3c(NCCCCN(CCCNc3c4ccc(Cl)cc4nc4ccc(OC)cc34)C(=O)CNC(=O)[C@H](C)N)c2c1 | 5000 nM | 716 nM | 823 nM | 6.4 nM | 10 µM (≈ 7.57 µg/mL) | > 10 µM | 491 nM | 77 | >1 | 16% | 700 nM | 0% | Toxic |  |  |  |  | 
COc1ccc2nc3cc(Cl)ccc3c(NCCCCNCCCCCNCCCNc3c4ccc(Cl)cc4nc4ccc(OC)cc34)c2c1 | 5000 nM | 125 nM | 129 nM | 1.9 nM | 1 µM (≈ 0.714 µg/mL) | 10 µM | 270 nM | 140 | 10 | 98% | 600 nM | 66% | Toxic | Active |  |  |  | 
COc1ccc2nc3cc(Cl)ccc3c(NCCCNCCCNCCCNc3c4ccc(Cl)cc4nc4ccc(OC)cc34)c2c1 | 5000 nM | 121 nM | 147 nM | 1.4 nM | 1 µM (≈ 0.672 µg/mL) | 10 µM | 142 nM | 98 | 10 | 73% | 3000 nM | 0% |  | Active |  |  |  | 
COc1ccc2nc3cc(Cl)ccc3c(NCCOCCOCCNc3c4ccc(Cl)cc4nc4ccc(OC)cc34)c2c1 | 5000 nM | 61 nM | 74 nM | 5.8 nM | 1 µM (≈ 0.632 µg/mL) | 10 µM | 3040 nM | 524 | 10 | 96% |  | 75% | Toxic |  | Toxic | inactive |  | 
COc1ccc2nc3cc(Cl)ccc3c(NCCCNCCCNc3c4ccc(Cl)cc4nc4ccc(OC)cc34)c2c1 | 5000 nM | 127 nM | 180 nM | 1.1 nM | 1 µM (≈ 0.615 µg/mL) | 10 µM | 244 nM | 214 | 10 | 95% |  | 23% | Toxic | Active | Toxic | inactive | Active | EC50 [17]: 55 nM; Activity [18]: 100%; Activity [19]: 100%
COc1ccc2nc3cc(Cl)ccc3c(NCCNCCCNCCNc3c4ccc(Cl)cc4nc4ccc(OC)cc34)c2c1 | 5000 nM | 105 nM | 136 nM | 1.3 nM | 1 µM (≈ 0.644 µg/mL) | 1 µM | 120 nM | 91 | 1 | 99% |  | 75% | Toxic | Active | Toxic | inactive | Active | 
COc1ccc2nc3cc(Cl)ccc3c(NCCCN(C)CCCNc3c4ccc(Cl)cc4nc4ccc(OC)cc34)c2c1 | 500 nM | 790 nM | 1080 nM | 0.9 nM | 0.1 µM (≈ 0.0629 µg/mL) | 10 µM | 1180 nM | 1326 | 100 | 99% | 6000 nM | 92% |  | Active |  |  | Active | 
COc1ccc2nc3cc(Cl)ccc3c(NCCCCN(CCCNc3c4ccc(Cl)cc4nc4ccc(OC)cc34)C(=O)[C@H](C)N)c2c1 | 5000 nM | 310 nM | 303 nM | 0.9 nM | 1 µM (≈ 0.7 µg/mL) | 10 µM | 225 nM | 242 | 10 | 93% |  | 80% | Toxic |  | Toxic | inactive |  | 
COc1ccc2nc3cc(Cl)ccc3c(NCCCCNCCCNc3c4ccc(Cl)cc4nc4ccc(OC)cc34)c2c1 | 5000 nM | 62 nM | 135 nM | 0.7 nM | 1 µM (≈ 0.629 µg/mL) | 10 µM | 144 nM | 209 | 10 | 96% | 800 nM | 3% | Toxic | Active |  |  | Active | EC50 [17]: 61 nM; Activity [18]: 100%; Activity [19]: 100%; Activity [21]: Toxic
